Data set [1] has as its system HEK293. The experiment in a line: Inhibition of rabbit recombinant Cav2.2/rat recombinant Cavbeta3/Cavalpha2delta-1 expressed in HEK-293 cell assessed as decrease in current density at 500 uM at holding potential of -80 mV after 3 hrs by whole-cell patch clamp technique. It counts as cell-based. Put shortly:
(§1)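 HEK-293 cells were transiently co-transfected (lipofection) with CaV subunit cDNAs plus a GFP plasmid. Cells were split at ~10% confluence 2 days later and GFP-positive cells recorded ~4 h after. Cells were preincubated 1–3 h in medium with 500 µM compound (water stock). Whole-cell Ba²⁺ currents were recorded at 22–24 °C with CsCl/EGTA/MgATP pipette solution, pH 7.1, P/4 leak subtraction, normalized to Cm, within 15 min of break-in. Pulses were 140 ms from Vh −80 mV. Student's t-test.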

Data set [2] is filed under the species Rattus norvegicus. The experiment in a line: Toxicity in Sprague-Dawley rat spinal nerve ligation-induced neuropathic pain model assessed as reduction of righting at 10 to 300 ug, it. It counts as organism-based. As to conditions: in vivo, icv_or_intrathecal.
Data set [3] deals with HEK293. Kind of data set: Inhibition of rabbit recombinant Cav2.2/rat recombinant Cavbeta3/Cavalpha2delta-1 expressed in HEK-293 cell assessed as decrease in inward current at 500 uM at voltages from -20 to +30 mV after 3 hrs by whole-cell patch clamp technique. It counts as cell-based. Put shortly:
as §1

In data set [4] the test system is HEK293. The experiment in a line: Inhibition of rabbit recombinant Cav2.2/rat recombinant Cavbeta3 expressed in HEK-293 cell assessed as current density at 500 uM after 3 hrs by whole-cell patch clamp technique. It counts as cell-based. Put shortly: as §1
A general note: Patch clamp records ionic current or voltage across a cell membrane.

For data set [5], the species on record is Rattus norvegicus. Kind of data set: Toxicity in Sprague-Dawley rat spinal nerve ligation-induced neuropathic pain model assessed as reduction of stepping at 10 to 300 ug, it. It counts as organism-based. The conditions noted are these: in vivo, icv_or_intrathecal.
Data set [6] relates to HEK293. Kind of data set: Inhibition of rabbit recombinant Cav2.2/rat recombinant Cavbeta3/Cavalpha2delta-1 expressed in HEK-293 cell assessed as inhibition of channel current at 500 uM by whole-cell patch clamp technique. It counts as cell-based. Put shortly:
as §1

Data set [7] relates to HEK293. The experiment in a line: Inhibition of rabbit recombinant Cav2.2/rat recombinant Cavbeta3/Cavalpha2delta-1 expressed in HEK-293 cell assessed as hyperpolarizing shift in half-inactivation potential at 500 uM after 3 hrs by whole cell patch clamp technique. It counts as cell-based. As to conditions: in the assay text read “depolarizing” for “hyperpolarizing”. Put shortly: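 Transiently transfected CaV2.2α1/β3/α2δ-1 HEK-293 cells were treated 3 h with 500 µM in culture medium. Whole-cell recording at 22–24 °C. 2 s prepulses of various amplitudes from Vh −80 mV, then test pulses to +20 mV. Steady-state inactivation was fitted with a Boltzmann equation to give V½ and slope; n = 4–6.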

Data set [8] addresses Cav1.3/Cav beta3 complex (Rattus norvegicus) (UniProt P27732+P54287). The experiment in a line: Inhibition of rat recombinant Cav1.3/Cavbeta3 expressed in HEK-293 cell assessed as current density at 500 uM after 3 hrs by whole-cell patch clamp technique. It counts as cell-based. The conditions noted are these: HEK293. Put shortly:
(§2)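 Rat CaV1.3α1 (pcDNA6/His) was transiently co-transfected with β3, with or without α2δ-1, plus GFP into HEK-293 cells. Cells were incubated 3 h with 500 µM, then whole-cell Ba²⁺ current–voltage relationships were recorded at 22–24 °C, normalized to membrane capacitance. n = 9 with α2δ-1; n = 5–7 without.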

Data set [9] addresses Cav1.3/Cav beta3/Cav alpha2delta complex (Rattus norvegicus) (UniProt P54290+P27732+P54287). Kind of data set: Inhibition of rat recombinant Cav1.3/Cavbeta3/Cavalpha2delta-1 expressed in HEK-293 cell assessed as decrease in current density at 500 uM after 3 hrs by whole-cell patch clamp technique. It counts as cell-based. As to conditions: HEK293. Put shortly:
as §2

For data set [10], the system named is Rattus norvegicus. Kind of data set: Anti-allodynic activity in Sprague-Dawley rat spinal nerve ligation-induced neuropathic pain model assessed as tactile allodynia at 10 to 300 ug administered intrathecally measured after 4 hrs by von frey filament based paw withdrawal threshold method. It counts as functional, organism-based. Put shortly: (§3)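 Rats 140–160 g, 12/12 h light/dark, food and water ad libitum. Spinal nerve ligation under ketamine/xylazine (45:12 mg/kg i.p.). An intrathecal PE-10 catheter was placed to the lumbar level via the atlantooccipital membrane, followed by 5 d recovery. Rats with motor impairment were excluded. Bolus doses of 10–300 µg/rat were given to allodynic rats, against vehicle. 50% paw withdrawal threshold to von Frey filaments after 30–40 min acclimation on mesh.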

Data set [11] has as its system HEK293. The experiment in a line: Inhibition of rabbit recombinant Cav2.2/rat recombinant Cavbeta3/Cavalpha2delta-1 expressed in HEK-293 cell assessed as decrease in whole cell Ba2+ current at 500 uM at holding potential of -80 mV up to 3 hrs by whole-cell patch clamp technique. It counts as cell-based. Put shortly:
as §1

Data set [12] concerns the target Voltage-dependent T-type calcium channel subunit alpha-1G (Homo sapiens) (UniProt O43497). Kind of data set: Inhibition of human recombinant Cav3.1 expressed in HEK-293 cell assessed as current density at 500 uM after 3 hrs by whole cell patch clamp technique. As to conditions: HEK293. It counts as cell-based. Put shortly:
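HEK-293 cells stably expressing CaV3.1a (no auxiliary subunits) were re-seeded on poly-L-lysine coverslips and recorded ~4 h later. Cells were incubated 3 h with 500 µM. Whole-cell current–voltage relationships were recorded at 22–24 °C, normalized to Cm; n = 5–6.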

Data set [13] deals with Rattus norvegicus. The experiment in a line: Anti-allodynic activity in Sprague-Dawley rat spinal nerve ligation-induced neuropathic pain model assessed as reversal of tactile allodynia at 10 to 300 ug administered intrathecally measured after 1 hr by von frey filament based paw withdrawal threshold method. It counts as functional, organism-based. Put shortly: as §3
Data set [14] relates to HEK293. Kind of data set: Inhibition of rabbit recombinant Cav2.2/rat recombinant Cavbeta3/Cavalpha2delta-1 expressed in HEK-293 cell assessed as current density at 500 uM at holding potential of -80 mV after 1 to 2 hrs by whole-cell patch clamp technique. It counts as cell-based. Put shortly:
as §1

For data set [15], the species on record is Rattus norvegicus. Kind of data set: Toxicity in Sprague-Dawley rat spinal nerve ligation-induced neuropathic pain model assessed as reduction of corneal and pinna reflexes at 10 to 300 ug, it. It counts as organism-based, Cornea. As to conditions: in vivo, icv_or_intrathecal.
Data set [16] has as its system Rattus norvegicus. Kind of data set: Anti-allodynic activity in Sprague-Dawley rat spinal nerve ligation-induced neuropathic pain model assessed as reversal of tactile allodynia at 10 to 300 ug administered intrathecally measured after 2 hrs by von frey filament based paw withdrawal threshold method. It counts as functional, organism-based. Put shortly: as §3

SMILES strings stand for the structures. Calls of active or inactive are those of the source.

Chain of Voltage-dependent T-type calcium channel subunit alpha-1G (Homo sapiens) (O43497 whole entry): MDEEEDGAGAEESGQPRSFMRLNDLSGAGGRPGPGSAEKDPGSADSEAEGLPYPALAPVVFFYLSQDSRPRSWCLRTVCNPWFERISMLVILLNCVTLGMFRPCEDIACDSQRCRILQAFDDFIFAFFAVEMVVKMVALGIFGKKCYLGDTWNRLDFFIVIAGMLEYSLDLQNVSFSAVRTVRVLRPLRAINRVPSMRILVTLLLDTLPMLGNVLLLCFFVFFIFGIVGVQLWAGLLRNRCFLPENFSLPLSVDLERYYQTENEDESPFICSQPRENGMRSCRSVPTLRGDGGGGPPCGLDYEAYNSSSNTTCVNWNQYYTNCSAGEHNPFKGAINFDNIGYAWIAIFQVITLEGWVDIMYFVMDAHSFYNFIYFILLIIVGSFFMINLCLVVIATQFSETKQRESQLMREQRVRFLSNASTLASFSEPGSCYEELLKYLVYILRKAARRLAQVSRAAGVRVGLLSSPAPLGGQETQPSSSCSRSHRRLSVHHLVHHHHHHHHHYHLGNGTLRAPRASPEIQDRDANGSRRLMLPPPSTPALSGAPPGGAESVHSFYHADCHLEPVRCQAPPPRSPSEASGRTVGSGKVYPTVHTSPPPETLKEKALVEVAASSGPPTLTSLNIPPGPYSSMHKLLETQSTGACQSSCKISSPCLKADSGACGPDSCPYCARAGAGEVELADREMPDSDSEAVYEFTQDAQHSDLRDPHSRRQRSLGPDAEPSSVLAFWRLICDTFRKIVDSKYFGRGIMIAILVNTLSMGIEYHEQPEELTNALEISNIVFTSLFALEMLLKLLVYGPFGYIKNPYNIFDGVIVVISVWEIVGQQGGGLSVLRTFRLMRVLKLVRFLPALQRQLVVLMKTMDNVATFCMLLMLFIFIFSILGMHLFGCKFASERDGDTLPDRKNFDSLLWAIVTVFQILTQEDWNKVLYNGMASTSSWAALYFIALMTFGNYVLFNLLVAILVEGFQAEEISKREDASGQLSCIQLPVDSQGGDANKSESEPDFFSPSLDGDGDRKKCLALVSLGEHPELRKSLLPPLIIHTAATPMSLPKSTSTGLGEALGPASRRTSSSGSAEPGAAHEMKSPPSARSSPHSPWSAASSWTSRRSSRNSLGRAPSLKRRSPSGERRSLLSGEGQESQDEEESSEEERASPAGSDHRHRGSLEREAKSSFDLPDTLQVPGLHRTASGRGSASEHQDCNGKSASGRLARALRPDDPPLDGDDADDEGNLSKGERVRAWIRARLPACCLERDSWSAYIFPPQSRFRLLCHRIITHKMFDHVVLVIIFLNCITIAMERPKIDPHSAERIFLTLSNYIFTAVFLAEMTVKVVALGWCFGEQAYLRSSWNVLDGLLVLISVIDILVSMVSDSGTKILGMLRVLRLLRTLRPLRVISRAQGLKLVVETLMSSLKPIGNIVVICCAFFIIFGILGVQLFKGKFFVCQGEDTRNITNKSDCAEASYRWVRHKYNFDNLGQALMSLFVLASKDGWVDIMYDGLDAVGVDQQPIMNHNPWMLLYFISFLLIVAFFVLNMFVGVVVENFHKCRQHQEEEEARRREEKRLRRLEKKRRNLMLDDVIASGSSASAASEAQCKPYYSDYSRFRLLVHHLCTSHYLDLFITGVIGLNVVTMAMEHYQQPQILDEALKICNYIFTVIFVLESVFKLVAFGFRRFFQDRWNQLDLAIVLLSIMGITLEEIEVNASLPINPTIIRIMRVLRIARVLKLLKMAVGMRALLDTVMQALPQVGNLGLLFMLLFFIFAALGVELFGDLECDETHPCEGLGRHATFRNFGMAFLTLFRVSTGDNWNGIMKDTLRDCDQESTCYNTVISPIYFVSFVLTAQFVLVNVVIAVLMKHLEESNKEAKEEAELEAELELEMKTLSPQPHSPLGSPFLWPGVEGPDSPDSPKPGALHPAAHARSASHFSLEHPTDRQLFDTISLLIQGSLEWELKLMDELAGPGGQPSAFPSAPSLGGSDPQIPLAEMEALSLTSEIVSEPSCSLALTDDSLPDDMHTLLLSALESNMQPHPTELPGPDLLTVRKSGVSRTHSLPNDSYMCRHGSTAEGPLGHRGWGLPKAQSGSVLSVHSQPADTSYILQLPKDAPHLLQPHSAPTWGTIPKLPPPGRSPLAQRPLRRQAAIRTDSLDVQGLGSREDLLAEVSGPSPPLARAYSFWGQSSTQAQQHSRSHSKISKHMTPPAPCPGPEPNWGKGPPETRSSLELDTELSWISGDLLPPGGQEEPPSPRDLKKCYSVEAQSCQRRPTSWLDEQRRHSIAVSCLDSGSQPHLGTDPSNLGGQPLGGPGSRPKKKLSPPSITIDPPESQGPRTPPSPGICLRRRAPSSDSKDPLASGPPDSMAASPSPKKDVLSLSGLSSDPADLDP

One may read the inhibition as the drop in the measured response relative to a control, in per cent. As to `Cl.NCC1C2CC3CC(C2)CC1(C(=O)O)C3` (stereo unspecified), the inhibition entry (in the data set with HEK293 [1]; in the data set with HEK293 [3]; with HEK293 [7]; in [9]; with HEK293 [11]) was “Active” in each case. For the same compound, the Activity entry in the data set filed under Rattus norvegicus [2], in the data set filed under Rattus norvegicus [5] and in the data set filed under Rattus norvegicus [15] was “Non-toxic” in each case. In addition, the inhibition result (with HEK293 [4]; in data set [8]; in data set [12]; with HEK293 [14]) was “inactive” each time. Also, in the data set with HEK293 [6], the inhibition came out at 30%. Also, in the data set on Rattus norvegicus [10], the outcome was inactive. Also, the result with Rattus norvegicus [13] and with Rattus norvegicus [16] was Active.

The values above are taken from ChEMBL document CHEMBL3124805, “Anti-allodynic effect of 2-(aminomethyl)adamantane-1-carboxylic acid in a rat model of neuropathic pain: a mechanism dependent on CaV2.2 channel inhibition” (Bioorg Med Chem, 2014).
